Data on one compound can be found in ChEMBL document CHEMBL3792331, “Identification and synthesis of potent and selective pyridyl-isoxazole based agonists of sphingosine-1-phosphate 1 (S1P1)” (Bioorg Med Chem Lett, 2016).

Data set [1] concerns the target Cytochrome P450 3A4 (Homo sapiens, UniProt P08684). Briefly: Inhibition of CYP3A4 (unknown origin). In kind it is ADME.
The subject of data set [2] is Rattus norvegicus. Briefly: Anti-inflammatory activity in Lewis rat complete Freund's adjuvant-induced arthritis model of human rheumatoid arthritis assessed as reduction in hind paw swelling at 0.5 and 3 mg/kg, po QD for 21 days starting at day 0 by plethysmometry. It counts as functional, organism-based. In outline:
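Male Lewis rats given complete Freund's adjuvant with heat-killed Mycobacterium butyricum subcutaneously at the tail base. Dosed orally once daily for 21 days from day 0. Hind paw volume measured by water displacement plethysmometry at baseline and over three weeks; increase above baseline calculated. Compared with vehicle, p<0.05.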

Data set [3] is described as follows: Plasma concentration Lewis rat at 1 mg/kg, po after 4 hrs. In kind it is ADME, organism-based. In short, it runs like this: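 Lewis rats given 1.0 mg/kg orally as solution or suspension in vehicle. Plasma drug concentration measured in blood drawn at 4 h and 24 h; 4 h/24 h ratio taken from these values.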
Data set [4] in a line: Volume of distribution at steady state in mouse at 2 mg/kg, iv. It counts as ADME, organism-based. As to conditions: in vivo, read-out: Vdss. In short, it runs like this: (§1)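 Multi-species pharmacokinetic study with separate iv and oral dosing arms. Steady-state volume of distribution was taken from the iv arm: 2 mg/kg in mouse and rat, 1 mg/kg in cynomolgus monkey and dog. Oral doses in the same study were 5 mg/kg in mouse and rat and 1 mg/kg in monkey and dog.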

A short description of data set [5]: Volume of distribution at steady state in rat at 2 mg/kg, iv. It counts as ADME, organism-based. As to conditions: in vivo, read-out: Vdss. In outline: as §1
Data set [6] has as its target T1, Cytochrome P450 1A2 (Homo sapiens, UniProt P05177).
T1 sequence (P05177 whole entry): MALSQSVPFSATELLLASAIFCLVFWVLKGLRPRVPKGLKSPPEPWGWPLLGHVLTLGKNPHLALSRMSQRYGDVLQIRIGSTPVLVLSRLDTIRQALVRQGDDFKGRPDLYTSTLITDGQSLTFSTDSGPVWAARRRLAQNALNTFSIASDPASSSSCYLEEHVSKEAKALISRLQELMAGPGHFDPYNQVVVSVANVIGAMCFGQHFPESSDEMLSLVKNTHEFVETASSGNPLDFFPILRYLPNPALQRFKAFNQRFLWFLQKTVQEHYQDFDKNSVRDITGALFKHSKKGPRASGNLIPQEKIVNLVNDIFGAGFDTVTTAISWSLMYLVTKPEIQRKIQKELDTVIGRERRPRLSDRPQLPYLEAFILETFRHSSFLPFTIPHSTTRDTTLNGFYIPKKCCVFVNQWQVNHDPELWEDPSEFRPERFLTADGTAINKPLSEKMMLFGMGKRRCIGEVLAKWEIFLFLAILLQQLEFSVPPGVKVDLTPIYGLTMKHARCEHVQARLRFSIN
Briefly: Inhibition of CYP1A2 (unknown origin). In kind it is ADME.

Data set [7] in a line: Half life in dog at 1 mg/kg, iv. In kind it is ADME, organism-based, Canis lupus familiaris. The settings on record: in vivo.
Data set [8] in a line: Half life in cynomolgus monkey at 1 mg/kg, iv. In kind it is ADME, organism-based, Macaca fascicularis. As to conditions: in vivo.
Data set [9] is described as follows: Oral bioavailability in dog at 1 mg/kg. In kind it is ADME, organism-based, Canis lupus familiaris. The settings on record: in vivo.
Data set [10] in a line: Selectivity index, ratio of EC50 for agonist activity at human S1P3 receptor expressed in EDG3-Ga15-bla HEK293T cell membranes to EC50 for agonist activity at human S1P1 receptor expressed in CHO cell membranes. In kind it is cell-based. In outline:
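S1P3/S1P1 ratio of GTPγ[35S] EC50s. Membranes from EDG3-Ga15-bla HEK293T (S1P3) or S1P1/CHO cells, […], 0.2 nM final [35S]GTP. HEPES pH 7.5 buffer with MgCl2, NaCl, EGTA, DTT, GDP, BSA and saponin. 45 min at room temperature, filtration read-out. Each EC50 taken at 50% of the compound's own Ymax.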

The target in data set [11] is Sphingosine 1-phosphate receptor 3 (Homo sapiens, UniProt Q99500). Briefly: Agonist activity at human S1P3 receptor expressed in EDG3-Ga15-bla HEK293T cell membranes assessed as stimulation of [35S]GTPgamma binding incubated for 45 mins by liquid scintillation counting method. More on the design: species or system HEK-293T. In short, it runs like this:
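Membranes from S1P1/CHO cells (S1P1) or EDG3-Ga15-bla HEK293T cells (S1P3), final protein […], with 3-fold compound dilutions. Buffer: 20 mM HEPES pH 7.5, 10 mM MgCl2, 150 mM NaCl, 1 mM EGTA, 1 mM DTT, GDP, 0.1% fatty acid free BSA, saponin. [35S]GTP 0.2 nM final. Room temperature, 45 min. Filtered, washed with water, dried 60 °C. EC50 taken at 50% of each compound's Ymax.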

Data set [12] relates to Cynomolgus monkey. Briefly: Ratio of Cmax to Cmin in cynomolgus monkey at 1 mg/kg, po. It counts as ADME, organism-based, Macaca fascicularis. As to conditions: in vivo.
The species entered for data set [13] is Homo sapiens. Briefly: Inhibition of sodium channel (unknown origin) at 10 uM under 1 and 4 Hz condition by patch clamp assay. In general terms: The patch-clamp technique gives a direct electrical read-out from membranes.
The nature of data set [14]: Protein binding in monkey plasma. It counts as ADME, cell-free, Macaca mulatta. As to conditions: rhesus monkey, read-out: PPB (converted).
Data set [15] can be described thus: Half life in mouse at 2 mg/kg, iv. It counts as ADME, organism-based. As to conditions: in vivo.
Data set [16] is described as follows: Volume of distribution at steady state in dog at 1 mg/kg, iv. In kind it is ADME, organism-based, Canis lupus familiaris. The settings on record: in vivo, read-out: Vdss. In outline:
as §1

Data set [17] has as its system Mus musculus. Briefly: Ratio of Cmax to Cmin in mouse at 5 mg/kg, po. It counts as ADME, organism-based. As to conditions: in vivo.
Data set [18] relates to Rattus norvegicus. Briefly: Ratio of Cmax to Cmin in rat at 5 mg/kg, po. The settings on record: in vivo. It counts as ADME, organism-based.
A short description of data set [19]: Volume of distribution at steady state in cynomolgus monkey at 1 mg/kg, iv. In kind it is ADME, organism-based, Macaca fascicularis. The settings on record: in vivo, read-out: Vdss. In outline: as §1
Data set [20] relates to Rattus norvegicus. As to the kind of experiment: Reduction in circulating lymphocytes in Lewis rat at 1 mg/kg, po after 4 hrs. It counts as functional. In outline: (§2)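 Healthy Lewis rats dosed orally with test article as solution or suspension in vehicle, or vehicle alone. Blood drawn at 4 h and 24 h. Circulating lymphocyte percentage measured by hematology analyzer, expressed as reduction versus the vehicle group. Group average, n = 3–4.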

In data set [21] the test system is Liver microsome. As to the kind of experiment: Stability in human liver microsomes assessed as compound remaining. In kind it is ADME.
Data set [22] can be described thus: Clearance in cynomolgus monkey at 1 mg/kg, iv. It counts as ADME, organism-based, Macaca fascicularis. The settings on record: in vivo.
The subject of data set [23] is Rattus norvegicus. As to the kind of experiment: Reduction in circulating lymphocytes in Lewis rat at 0.3 mg/kg, po after 24 hrs. It counts as functional. In outline:
as §2

Sequence of Cytochrome P450 3A4 (P08684 whole entry): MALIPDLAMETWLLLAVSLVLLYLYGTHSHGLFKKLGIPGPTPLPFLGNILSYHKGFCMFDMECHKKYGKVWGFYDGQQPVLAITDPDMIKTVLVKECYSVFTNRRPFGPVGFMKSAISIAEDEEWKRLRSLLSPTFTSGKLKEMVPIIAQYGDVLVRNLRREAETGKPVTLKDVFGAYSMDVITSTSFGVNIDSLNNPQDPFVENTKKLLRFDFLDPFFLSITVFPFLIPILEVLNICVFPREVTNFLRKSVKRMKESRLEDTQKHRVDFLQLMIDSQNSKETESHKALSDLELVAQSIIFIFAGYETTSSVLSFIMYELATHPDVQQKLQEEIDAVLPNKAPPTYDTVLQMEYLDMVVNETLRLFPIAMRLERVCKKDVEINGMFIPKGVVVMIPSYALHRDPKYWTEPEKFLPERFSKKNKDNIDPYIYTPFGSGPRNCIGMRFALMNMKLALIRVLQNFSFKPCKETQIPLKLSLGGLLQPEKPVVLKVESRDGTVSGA
Sequence of Sphingosine 1-phosphate receptor 3 (Q99500 whole entry): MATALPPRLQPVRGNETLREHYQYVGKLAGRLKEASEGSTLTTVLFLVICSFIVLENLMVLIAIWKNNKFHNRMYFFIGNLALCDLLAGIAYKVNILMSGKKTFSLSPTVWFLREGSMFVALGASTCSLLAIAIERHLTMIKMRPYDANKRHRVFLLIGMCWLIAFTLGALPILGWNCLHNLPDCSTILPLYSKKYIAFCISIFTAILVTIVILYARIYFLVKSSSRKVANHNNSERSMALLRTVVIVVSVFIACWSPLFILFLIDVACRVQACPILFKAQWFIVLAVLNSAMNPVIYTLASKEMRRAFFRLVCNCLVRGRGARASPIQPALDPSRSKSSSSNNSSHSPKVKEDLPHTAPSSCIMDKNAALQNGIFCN

Turning to `O=C(O)C1CN(Cc2ccc(-c3noc(-c4onc(-c5ccccn5)c4C(F)(F)F)n3)cc2)C1`, the half-maximal inhibitory concentration (IC50) in data set [1] and in data set [6] was > 40 µM each time. Further, the Activity entry in data set [2] is “Dose-dependent effect”. This compound also had a concentration at 4 h in [3] of 2510 nM. Besides, the Vd is 0.1 L/kg in data set [4], 0.4 L/kg in data set [5], 0.7 L/kg in data set [16] and 0.5 L/kg in [19]. For the same compound, the half-life was 6.1 h in [7], 1.1 h in [8] and 4.5 h in data set [15]. The compound also displayed a bioavailability in data set [9] of 87%. The Ratio EC50 in data set [10] was determined as 4100. Besides, in data set [11], the EC50 turned out to be 2.9 µM. For the same compound, the figures for the Ratio in [12], in [17] and in data set [18] were > 400, 2.8 and 26, respectively. Also, in data set [13], the inhibition was < 5%. Also, the fraction unbound in data set [14] was 0.065. Besides, in [20], testing at 1 mg/kg gave an inhibition in vivo of 85%. Moreover, the Stability in data set [21] is reported as 88%. For the same compound, the clearance in [22] was 14 mL/min/kg. In data set [23], this compound gave an inhibition in vivo at 0.3 mg/kg of 50%.

Usually IC50 stands for the concentration that inhibits the measured activity by half. One may read the half-life as the time needed for the level to fall by half in the phase considered. As a reminder, the bioavailability is dose-corrected exposure relative to a reference, in per cent. One may read the EC50 as the midpoint of the concentration-response curve. The term inhibition denotes the change of the read-out against control, counted positive when it falls. Broadly, the inhibition in vivo is the share of the control response that was lost under treatment. Broadly, the clearance is the volume of plasma or blood freed of the substance per unit of time.
